Assay results as given in ChEMBL document CHEMBL1158484 (J Med Chem, 2009).
The source made the active and inactive calls. No cut-off for these calls is given here.

Assays:
[1] = Selectivity index, ratio of IC50 for rat L6 cells to IC50 for bloodstream Trypanosoma brucei rhodesiense STIB900; assay type: toxicity, cell-based; settings: read-out: Ratio IC50
[2] = system: Trypanosoma brucei rhodesiense; test: Antitrypanosomal activity against bloodstream Trypanosoma brucei rhodesiense STIB900 infected in NMRI mouse assessed as survival rate at 100 mg/kg, po administered 4 consecutive days from day 3 to 6 postinfection; assay type: functional
Summary of the method: (§1)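 Female NMRI mice infected ip with 2×10^4 STIB900 bloodstream forms. Groups of four treated on days 3–6 postinfection. Compounds in DMSO diluted with water to a final 10% DMSO. Untreated infected controls. Tail blood checked for parasitemia to day 60. Surviving aparasitemic mice at day 60 scored cured; mean survival time in days from recorded deaths.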

Plasmodium falciparum = test: Antiplasmodial activity after 48 hrs against chloroquine-resistant Plasmodium falciparum K1 infected human erythrocytes by [3H]hypoxanthine uptake; assay type: functional, organism-based
[3] = system: Trypanosoma brucei rhodesiense; test: Antitrypanosomal activity against bloodstream Trypanosoma brucei rhodesiense STIB900 after 70 hrs by alamar blue assay; assay type: functional, organism-based; settings: STIB900, 70 h
Summary of the method: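 Bloodstream forms, 2000 per well, in supplemented MEM with Earle's salts (0.2 mM 2-mercaptoethanol, 1 mM pyruvate, 0.5 mM hypoxanthine, 15% heat-inactivated horse serum). Serial dilutions, 70 h at 37 °C, 5% CO2. IC50 from sigmoidal curves; two independent runs in duplicate. DMSO ≤1%.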

L6 = test: Cytotoxicity against rat L6 cells after 70 hrs by alamar blue assay; assay type: cell-based; settings: L6, 70 h
[4] = Selectivity index, ratio of IC50 for rat L6 cells to IC50 for axenic amastigotes of Leishmania donovani MHOM/SD/62/1S-CL2D; assay type: toxicity, cell-based; settings: read-out: Ratio IC50
Summary of the method: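 Ratio of L6 IC50 to L. donovani IC50. L6: 4000 cells in RPMI 1640 with 10% FBS, 70 h at 37 °C, then Alamar blue 2–3 h, fluorescence 536/588 nm. Leishmania: 6×10^4 axenic amastigotes per well, 2-fold dilutions, 72 h at 37 °C in 5% CO2, tetrazolium CellTiter read at 490 nm. IC50 from a four-parameter dose–response fit.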

Leishmania donovani [5] = test: Antileishmanial activity against axenic amastigotes of Leishmania donovani MHOM/SD/62/1S-CL2D after 72 hrs; assay type: functional, organism-based
Summary of the method: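 Axenic amastigotes (adapted from promastigotes), 6×10^4 per well, amastigote medium, 37 °C. 2-fold compound dilutions; 72 h at 37 °C, humidified 5% CO2. Growth read by tetrazolium CellTiter absorbance at 490 nm several hours after reagent addition. IC50 from four-parameter dose–response fit. DMSO ≤1%.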

[6] = system: Trypanosoma brucei rhodesiense; test: Antitrypanosomal activity against bloodstream Trypanosoma brucei rhodesiense STIB900 infected in NMRI mouse assessed as parasite free mouse survival at 100 mg/kg, po administered for 4 consecutive days from day 3 to 6 postinfection measured up to 60 days; assay type: functional, organism-based; set-up: dose 100 mg/kg
[7] = Selectivity index, ratio of IC50 for rat L6 cells to IC50 for chloroquine-resistant Plasmodium falciparum K1; assay type: toxicity, cell-based; settings: read-out: Ratio IC50
Summary of the method: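 Ratio of L6 IC50 to P. falciparum K1 IC50. L6: 4000 cells, 70 h at 37 °C, Alamar blue fluorescence. Parasites: infected human erythrocytes (1.25% hematocrit, 0.3% parasitemia) in low-O2 gas for 48 h, then [3H]-hypoxanthine for 24 h, uptake counted. Sigmoidal IC50s, two independent runs in duplicate.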

[8] = system: Trypanosoma brucei rhodesiense; test: Antitrypanosomal activity against bloodstream Trypanosoma brucei rhodesiense STIB900 infected in NMRI mouse assessed as parasite free mouse survival at 5 mg/kg, ip administered for 4 consecutive days from day 3 to 6 postinfection measured up to 60 days; assay type: functional, organism-based; set-up: dose 5 mg/kg
Summary of the method: (§2)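 Female NMRI mice infected ip with 2×10^4 STIB900 bloodstream forms; groups of four dosed on 4 consecutive days, days 3-6 postinfection. Compounds in DMSO diluted with water to 10% DMSO. Untreated infected controls. Tail-blood parasitemia followed to day 60; surviving aparasitemic mice at day 60 scored cured; mean survival time recorded.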

[9] = system: Trypanosoma brucei rhodesiense; test: Antitrypanosomal activity against bloodstream Trypanosoma brucei rhodesiense STIB900 infected in NMRI mouse assessed as survival rate at 5 mg/kg, ip administered 4 consecutive days from day 3 to 6 postinfection; assay type: functional; settings: route intraperitoneal; summary of the method: as §1
[10] = system: Trypanosoma brucei rhodesiense; test: Antitrypanosomal activity against bloodstream Trypanosoma brucei rhodesiense STIB900 infected in NMRI mouse assessed as survival rate at 2 mg/kg, ip administered 4 consecutive days from day 3 to 6 postinfection; assay type: functional; settings: route intraperitoneal; summary of the method: as §1
[11] = system: Trypanosoma brucei rhodesiense; test: Antitrypanosomal activity against bloodstream Trypanosoma brucei rhodesiense STIB900 infected in NMRI mouse assessed as parasite free mouse survival at 2 mg/kg, ip administered for 4 consecutive days from day 3 to 6 postinfection measured up to 60 days; assay type: functional, organism-based; set-up: dose 2 mg/kg; summary of the method: as §1
[12] = system: Trypanosoma brucei rhodesiense; test: Antitrypanosomal activity against bloodstream Trypanosoma brucei rhodesiense STIB900 infected in NMRI mouse assessed as survival rate at 1 mg/kg, ip administered 4 consecutive days from day 3 to 6 postinfection; assay type: functional; settings: route intraperitoneal; summary of the method: as §1
Leishmania donovani [13] = test: Ratio of compound IC50 to pentamidine IC50 for Leishmania donovani MHOM/SD/62/1S-CL2D; assay type: functional
[14] = system: Trypanosoma brucei rhodesiense; test: Ratio compound IC50 to pentamidine IC50 for Trypanosoma brucei rhodesiense STIB900; assay type: functional
[15] = system: Trypanosoma brucei rhodesiense; test: Antitrypanosomal activity against bloodstream Trypanosoma brucei rhodesiense STIB900 infected in NMRI mouse assessed as parasite free mouse survival at 25 mg/kg, po administered for 4 consecutive days from day 3 to 6 postinfection measured up to 60 days; assay type: functional, organism-based; set-up: dose 25 mg/kg; summary of the method: as §2
[16] = system: Trypanosoma brucei rhodesiense; test: Antitrypanosomal activity against bloodstream Trypanosoma brucei rhodesiense STIB900 infected in NMRI mouse assessed as survival rate at 25 mg/kg, po administered 4 consecutive days from day 3 to 6 postinfection; assay type: functional; summary of the method: as §1
[17] = system: Trypanosoma brucei brucei; test: Antitrypanosomal activity against second-stage Trypanosoma brucei brucei GVR35 infected in african sleeping sickness CNS mouse model; assay type: functional, organism-based

SMILES: N/C(=N\O)c1cc(OCCCCCOc2ccnc(/C(N)=N/O)c2)ccn1
- selectivity ratio [1]: 13
- Survival [2]: 14.25 days
- IC50 (Plasmodium falciparum): > 2.1 µM
- IC50 [3]: 12 µM
- IC50 (L6): 159 µM
- selectivity ratio [4]: 4
- IC50 (Leishmania donovani [5]): 45 µM
- Activity [6]: inactive
- selectivity ratio [7]: < 76

SMILES: CC(C)NC(=N)c1cc(OCCCCCOc2ccnc(C(=N)NC(C)C)c2)ccn1
- selectivity ratio [1]: > 91
- IC50 (Plasmodium falciparum): 1.33 µM
- IC50 [3]: 1.7 µM
- IC50 (L6): > 155 µM
- selectivity ratio [4]: 2
- IC50 (Leishmania donovani [5]): > 100 µM
- selectivity ratio [7]: > 117

SMILES: c1cc(OCCCCCOc2cccc(C3=NCCN3)n2)nc(C2=NCCN2)c1
- selectivity ratio [1]: 5
- IC50 (Plasmodium falciparum): 0.568 µM
- IC50 [3]: 3.07 µM
- IC50 (L6): 14.6 µM
- selectivity ratio [4]: < 1
- IC50 (Leishmania donovani [5]): 24 µM
- selectivity ratio [7]: 26

SMILES: CC(C)NC(=N)c1ccc(OCCCCCOc2ccc(C(=N)NC(C)C)nc2)cn1
- Activity [8]: inactive
- Survival [9]: 18.5 days
- selectivity ratio [1]: 4350
- IC50 (Plasmodium falciparum): 0.006 µM
- IC50 [3]: 0.034 µM
- IC50 (L6): 148 µM
- selectivity ratio [4]: 25
- IC50 (Leishmania donovani [5]): 6 µM
- selectivity ratio [7]: 24700

SMILES: c1cc(OCCCCCOc2ccnc(C3=NCCN3)c2)cc(C2=NCCN2)n1
- selectivity ratio [1]: 6
- IC50 (Plasmodium falciparum): 4.26 µM
- IC50 [3]: 12.5 µM
- IC50 (L6): 80.8 µM
- selectivity ratio [4]: < 1
- IC50 (Leishmania donovani [5]): > 100 µM
- selectivity ratio [7]: 19

SMILES: N=C(N)c1cccc(OCCCCCOc2cccc(C(=N)N)n2)n1
- Activity [8]: inactive
- Survival [9]: 22.5 days
- selectivity ratio [1]: 6000
- IC50 (Plasmodium falciparum): 0.027 µM
- IC50 [3]: 0.019 µM
- IC50 (L6): 114 µM
- selectivity ratio [4]: 28
- IC50 (Leishmania donovani [5]): 4.1 µM
- selectivity ratio [7]: 4220

SMILES: Nc1nc(N)nc(Nc2ccc([As]3SCC(CO)S3)cc2)n1 (centres undefined) [MELARSOPROL]
- Survival [10]: >60 days
- Activity [11]: Active
- Survival [12]: >51.5 days

SMILES: N=C(N)c1ccc(OCCCCCOc2ccc(C(=N)N)nc2)cn1
- Survival [9]: >36 days
- Ratio IC50 (Leishmania donovani [13]): 4
- selectivity ratio [1]: 4900
- IC50 (Plasmodium falciparum): 0.009 µM
- IC50 [3]: 0.001 µM
- IC50 (L6): 4.9 µM
- selectivity ratio [4]: 11
- IC50 (Leishmania donovani [5]): 0.47 µM
- Ratio IC50 [14]: 3
- selectivity ratio [7]: 544

SMILES: N=C(N)c1cc(OCCCCCOc2ccnc(C(=N)N)c2)ccn1
- Activity [8]: inactive
- Survival [9]: 14 days
- selectivity ratio [1]: 1160
- IC50 (Plasmodium falciparum): 0.016 µM
- IC50 [3]: 0.051 µM
- IC50 (L6): 59.3 µM
- selectivity ratio [4]: 2
- IC50 (Leishmania donovani [5]): 38 µM
- selectivity ratio [7]: 3710

SMILES: N=C(N)c1ccc(OCCCCCOc2ccc(C(=N)N)cn2)nc1
- Activity [8]: inactive
- Survival [9]: 17.75 days
- selectivity ratio [1]: 1960
- IC50 (Plasmodium falciparum): 0.329 µM
- IC50 [3]: 0.07 µM
- IC50 (L6): 137 µM
- selectivity ratio [4]: 4
- IC50 (Leishmania donovani [5]): 39 µM
- selectivity ratio [7]: 416

SMILES: CO/N=C(/N)c1ccc(OCCCCCOc2ccc(/C(N)=N\OC)nc2)cn1
- Activity [15]: inactive
- Survival [16]: 19.5 days
- selectivity ratio [1]: < 1
- IC50 (Plasmodium falciparum): 3.5 µM
- IC50 [3]: 51.2 µM
- IC50 (L6): 39.4 µM
- selectivity ratio [4]: < 1
- IC50 (Leishmania donovani [5]): > 50 µM
- selectivity ratio [7]: 11

SMILES: c1cc(C2=NCCN2)ncc1OCCCCCOc1ccc(C2=NCCN2)nc1
- Activity [8]: inactive
- Survival [9]: 12.75 days
- selectivity ratio [1]: 484
- IC50 (Plasmodium falciparum): 0.036 µM
- IC50 [3]: 0.17 µM
- IC50 (L6): 82.3 µM
- selectivity ratio [4]: 2
- IC50 (Leishmania donovani [5]): 36 µM
- selectivity ratio [7]: 2290

SMILES: CC(C)NC(=N)c1ccc(OCCCCCOc2ccc(C(=N)NC(C)C)cn2)nc1
- selectivity ratio [1]: > 562
- IC50 (Plasmodium falciparum): 0.256 µM
- IC50 [3]: 0.276 µM
- IC50 (L6): > 155 µM
- selectivity ratio [4]: 2
- IC50 (Leishmania donovani [5]): > 100 µM
- selectivity ratio [7]: > 605

SMILES: N/C(=N\O)c1ccc(OCCCCCOc2ccc(/C(N)=N\O)cn2)nc1
- Activity [15]: inactive
- Survival [16]: 8.75 days
- selectivity ratio [1]: < 1
- IC50 (Plasmodium falciparum): 6.5 µM
- IC50 [3]: 27.4 µM
- IC50 (L6): 16.4 µM
- selectivity ratio [4]: < 1
- IC50 (Leishmania donovani [5]): > 100 µM
- selectivity ratio [7]: 3

SMILES: N/C(=N/O)c1ccc(OCCCCCOc2ccc(/C(N)=N\O)nc2)cn1
- Activity [15]: Active
- Activity [17]: inactive
- Survival [16]: >60 days
- selectivity ratio [1]: 2
- IC50 (Plasmodium falciparum): > 10.7 µM
- IC50 [3]: 108 µM
- IC50 (L6): 166 µM
- selectivity ratio [4]: < 2
- IC50 (Leishmania donovani [5]): > 100 µM
- selectivity ratio [7]: < 16

SMILES: CO/N=C(\N)c1ccc(OCCCCCOc2ccc(/C(N)=N\OC)cn2)nc1
- selectivity ratio [1]: > 7
- IC50 (Plasmodium falciparum): 2.24 µM
- IC50 [3]: 25.9 µM
- IC50 (L6): > 185 µM
- selectivity ratio [4]: 2
- IC50 (Leishmania donovani [5]): > 100 µM
- selectivity ratio [7]: > 83

SMILES: c1cc(OCCCCCOc2ccc(C3=NCCN3)cn2)ncc1C1=NCCN1
- selectivity ratio [1]: 78
- IC50 (Plasmodium falciparum): 1.86 µM
- IC50 [3]: 1.42 µM
- IC50 (L6): 111 µM
- selectivity ratio [4]: 1
- IC50 (Leishmania donovani [5]): > 100 µM
- selectivity ratio [7]: 60

SMILES: N=C(N)c1ccc(OCCCCCOc2ccc(C(=N)N)cc2)cc1 [PENTAMIDINE]
- Survival [9]: >45 days

SMILES: N/C(=N\O)c1cccc(OCCCCCOc2cccc(/C(N)=N/O)n2)n1
- selectivity ratio [1]: 3
- IC50 (Plasmodium falciparum): 10.5 µM
- IC50 [3]: 19 µM
- IC50 (L6): 52.2 µM
- selectivity ratio [4]: 1
- IC50 (Leishmania donovani [5]): > 50 µM
- selectivity ratio [7]: 5

SMILES: CO/N=C(\N)c1cc(OCCCCCOc2ccnc(/C(N)=N/OC)c2)ccn1
- selectivity ratio [1]: 8
- Survival [2]: 11.75 days
- IC50 (Plasmodium falciparum): > 2 µM
- IC50 [3]: 18.2 µM
- IC50 (L6): 138 µM
- selectivity ratio [4]: 1
- IC50 (Leishmania donovani [5]): > 100 µM
- Activity [6]: inactive
- selectivity ratio [7]: < 69
